Source: PubChem BioAssay
HTR2A ag = mouse HTR2A agonism via beta-arrestin recruitment. 360,000 compounds, 0.66% hits. CHO-K1 mHTR2A beta-arrestin complementation, luminescence; percent of 30 µM serotonin response. activation, % at 7.6 µM. AID 624169. P35363;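 active = activation above a run cutoff, the mean activation of all tested compounds plus 3 SD, cut at about 14% in these data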
Target sequence (P35363 whole entry, looked up): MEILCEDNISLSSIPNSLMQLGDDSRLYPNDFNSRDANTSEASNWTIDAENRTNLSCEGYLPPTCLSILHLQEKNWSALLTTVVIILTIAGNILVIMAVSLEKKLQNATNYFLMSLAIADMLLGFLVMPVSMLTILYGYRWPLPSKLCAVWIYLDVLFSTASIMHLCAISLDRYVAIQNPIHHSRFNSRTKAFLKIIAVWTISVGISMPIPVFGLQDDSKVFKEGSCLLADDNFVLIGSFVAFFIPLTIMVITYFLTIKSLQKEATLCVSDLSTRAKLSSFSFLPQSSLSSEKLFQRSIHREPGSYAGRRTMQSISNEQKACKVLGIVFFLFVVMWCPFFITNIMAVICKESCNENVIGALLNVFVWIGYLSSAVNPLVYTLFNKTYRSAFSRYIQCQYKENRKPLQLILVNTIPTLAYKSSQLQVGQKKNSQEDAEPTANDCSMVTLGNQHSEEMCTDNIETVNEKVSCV
MC4R barr agon = agonists of human melanocortin 4 receptor (MC4R) beta-arrestin. P32245. U2OS MC4R beta-arrestin complementation, luminescence; percent of melanotan II response, DMSO zero. activation, % at 8.9 µM. 360,000 compounds, 0.98% hits;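 active = activation above a per-plate cutoff, the mean activation of sample wells on that plate plus 3 SD, cut at about 8% in these data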
MC4R antag cAMP = blocks human MC4R cAMP signaling. P32245. MC4R-expressing cells, MTII-stimulated cAMP, LANCE TR-FRET. inhibition, % at 6.5 µM. 360,000 compounds, 0.48% hits. AID 540295;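 active = inhibition above its plate's cutoff, the mean of tested wells on that plate plus 3 SD, cut at about 29% in these data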
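Assay system: U2OS-MC4R stable cell line; Also added: Melanotan II; Technique: Eu-cAMP/anti-cAMP TR-FRET, emission 671 nm; Times: 30-min compound, 1-h challenge, 1-h detection, room temperature.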
EBI2 block = EBI2 (human) antagonism | EBI2 beta-arrestin recruitment, luminescence, 7a,25-OHC stimulated | P32249 | 360,000 compounds, 0.81% hits | inhibition, % at 5 µM; in the data active = inhibition above about 38%;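 note: enzyme fragment complementation signal reports receptor beta-arrestin coupling in cells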
EBI2 conf = EBI2 (human) antagonism, single concentration confirmation. shares compounds with EBI2 block. EBI2 beta-arrestin luminescence, 7a,25-OHC antagonism. inhibition, % at 5 µM. 2,400 compounds, 29% hits. AID 651997;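 active = inhibition of at least 50%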
EBI2 ag = activates EBI2, counter-screen for EBI2 antagonists. shares compounds with EBI2 block. EBI2-expressing cells, agonist mode, luminescence, 60 min; 0% vehicle, 100% 7α,25-dihydroxycholesterol control. activation, % at 5 µM. 2,400 tested, under 10 active;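 active = activation of at least 50%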
bGal counter = inhibits E. coli beta-galactosidase, counter-screen for EBI2 antagonists | shares compounds with EBI2 block | inhibition, % at 5 µM | 2,400 compounds, 1% hits | purified beta-galactosidase, luminescent Galacton Star, 15 min;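 active = replicate-average signal at least 3 plate SD below neutral wells, shown as high inhibition, flagging enzyme-inhibiting false positives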;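 note: higher means stronger loss of beta-gal luminescence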
Large screens that a line does not name were inactive (follow-up assays come after a bar, where shown). This is a sample that favours compounds with a hit; in the whole collection about 2.8% have one here.

CCn1c(SCC(=O)NCCc2ccc(Cl)cc2)nnc1-c1cccs1	EBI2 block 64 | EBI2 conf inactive | EBI2 ag inactive | bGal counter inactive
CCCOc1ccc(C(=O)N2CCN(Cc3ccc4c(c3)OCO4)CC2)cc1	EBI2 block 78.4 | EBI2 conf 53.6 | EBI2 ag inactive | bGal counter inactive
CN(Cc1ccccc1)C(=O)c1ccc(Nc2nc(C(N)Cc3ccccc3)cs2)nc1 (configuration not stated)	none
C(=N\n1c2ccccc2c2ccccc21)/c1ccccc1	none
COc1ccccc1Cc1c(-c2ccc(F)cc2)nc2cc(C)c(Br)c(C)n12	none (no result: MC4R barr agon, MC4R antag cAMP)
Cc1ccc(C)c(S(=O)(=O)N2CCN(C(=O)CCNC(=O)c3ccc(Br)cc3)CC2)c1	EBI2 block 75 | EBI2 conf inactive | EBI2 ag inactive | bGal counter inactive
Cc1ccc(NC(=O)CCNC(=O)c2ccccc2Cl)cc1S(=O)(=O)N1CCOCC1	none
CSCCC(NC(=O)c1ccc([N+](=O)[O-])cc1Cl)C(=O)OCC(=O)NC(=O)CN1CCCC1=O (configuration not stated)	none
CS(=O)(=O)N1CCN(C(=O)c2ccc(-c3ccccc3)cc2)CC1	EBI2 block 70 | EBI2 conf inactive | EBI2 ag inactive | bGal counter inactive
Cc1ccc(NCC(=O)N2CCN(S(=O)(=O)c3ccccc3)CC2)cc1F	EBI2 block 87 | EBI2 conf inactive | EBI2 ag inactive | bGal counter inactive
CC(=O)OC[C@@H]1CN(Cc2ccccc2)C[C@H](n2cnc3c(N(C)C(C)C)ncnc32)O1	none
Cc1ccc(Oc2ncc(-c3ccc(Cl)cc3)cn2)cc1	EBI2 block 90 | EBI2 conf 58 | EBI2 ag inactive | bGal counter inactive
ClCCn1cnc2c(SCc3ccccc3)ncnc21	none
COc1ccccc1CCNC(=O)C1CC(=O)N(c2ccccc2F)C1 (configuration not stated)	none
CCc1cc2cc(C(=O)N3CCN(Cc4ccccc4)CC3)sc2s1	EBI2 block 97 | EBI2 conf 85 | EBI2 ag inactive | bGal counter inactive
CCCC(=O)n1nc(-c2ccc(Cl)cc2)nc1SC	EBI2 block 80 | EBI2 conf inactive | EBI2 ag inactive | bGal counter inactive
Cc1cccnc1NCc1ccc(O)c2ncccc12	EBI2 block 56 | EBI2 conf inactive | EBI2 ag inactive | bGal counter inactive
Cc1cccc(C(O)c2cnc(C)n2Cc2ccccc2)c1 (configuration not stated)	none
Cc1ccc(C)c(S(=O)(=O)N2CCN(C(=O)c3ccc4ccccc4n3)CC2)c1	EBI2 block 50 | EBI2 conf inactive | EBI2 ag inactive | bGal counter inactive
CC(C)(C)OC(=O)NCc1ccc(CNC(=O)c2[nH]cnc2C(=O)N[C@@H](Cc2ccccc2)C(=O)OCc2ccccc2)cc1	none
CN(C(=O)Cn1c(=O)oc2cc(S(=O)(=O)N3CCCC3)ccc21)C1CCCCC1	none
O=C(CCl)N(c1ccccc1)c1ccccc1	none
CCS(=O)(=O)N1CCN(C(=O)c2ccc(-c3ccccc3)cc2)CC1	EBI2 block 83 | EBI2 conf 56 | EBI2 ag inactive | bGal counter inactive
CNC(=O)CSc1nnc(-c2ccncc2)n1Cc1ccccc1	none
O=C(COc1ccc(Cl)cc1)N1CCN(Cc2ccc3c(c2)OCO3)CC1	EBI2 block 86.5 | EBI2 conf 60.7 | EBI2 ag inactive | bGal counter inactive
CCOC(=O)c1ccccc1NC(=O)CSc1nnc(Cc2cccn2C)n1-c1ccc(C)cc1	EBI2 block 54 | EBI2 conf inactive | EBI2 ag inactive | bGal counter inactive
CCOc1cccc2sc(N3CCN(C(=O)c4ccc5ncsc5c4)CC3)nc12	EBI2 block 44.7 | EBI2 conf inactive | EBI2 ag inactive | bGal counter inactive
Cc1csc2ncnc(N3CCN(C(=S)Nc4ccc(C(F)(F)F)cc4)CC3)c12	none
CCOC(=O)c1sc(NC(=O)CC)nc1C	none
CC(=O)c1ccccc1NC(=O)CSc1nc2ccccc2c(=O)n1CCCN1CCOCC1	none
O=C(Cc1ccc(Cl)cc1)Nc1cccc(-c2nnc(-c3ccco3)o2)c1	EBI2 block 71 | EBI2 conf inactive | EBI2 ag inactive | bGal counter inactive
CCc1ccc(OCC(=O)Nc2ccc(-c3cc4ccccc4oc3=O)c(OC)c2)cc1	none
O=C1NN=C(c2ccc(Br)cc2)CC1c1ccc(Cl)cc1 (configuration not stated)	EBI2 block 74 | EBI2 conf 52 | EBI2 ag inactive | bGal counter inactive
O=C(/C=C/c1cn(-c2ccccc2)nc1-c1cccnc1)c1ccco1	EBI2 block 44 | EBI2 conf 65 | EBI2 ag inactive | bGal counter inactive
CC1=C(O)C(=O)C(c2c(C)cc(C)c(Br)c2C)=C(O)C1=O	none
COc1cc(CC(=O)OCC(=O)c2ccc[nH]2)cc(OC)c1OC	none
CC1CC(C)CN(S(=O)(=O)N2CCCC(C(=O)NCCc3ccc(Cl)cc3)C2)C1 (configuration not stated)	EBI2 block 57 | EBI2 conf 52 | EBI2 ag inactive | bGal counter inactive
O=C(CCS(=O)(=O)c1ccccc1)OCC(=O)N1CCN(S(=O)(=O)c2ccc(Cl)cc2)CC1	none
Cc1sc2ncnc(NCC(c3ccco3)N3CCCC3)c2c1C (configuration not stated)	none
OCC1(Cc2ccccc2)CCCN(Cc2ccn[nH]2)C1 (configuration not stated)	none
CC(=O)c1ccc(S(=O)(=O)N2CCN(CCOc3ccc(Br)cc3)CC2)cc1	EBI2 block 90 | EBI2 conf 58 | EBI2 ag inactive | bGal counter inactive
COC(=O)Nc1nc2c(C)cccc2s1	none
COc1ccc(C(CNC(=O)CCNS(=O)(=O)c2ccccc2)N2CCOCC2)cc1 (configuration not stated)	none
Clc1ccc2[nH]cc(-c3nnnn3-c3ccc4ccccc4c3)c2c1	EBI2 block 45 | EBI2 conf inactive | EBI2 ag inactive | bGal counter inactive
C(=C\c1nc(N2CCCC2)c2ccccc2n1)/c1ccccc1	EBI2 block 41 | EBI2 conf 59 | EBI2 ag inactive | bGal counter inactive
CC(=NN1CC(=O)NC1=O)c1ccc([N+](=O)[O-])o1	none
